According to ChEMBL document CHEMBL4433267, “Symmetry-based ligand design and evaluation of small molecule inhibitors of programmed cell death-1/programmed death-ligand 1 interaction” (Bioorg Med Chem Lett, 2019):
pEC50, pKd: −log10 of the molar value. Calls of active or inactive are those of the source. No cut-off for these calls is given here.

How the values were obtained:
[1] = target: T1, Programmed cell death 1 ligand 1 (Homo sapiens, UniProt Q9NZQ7); assay: Binding affinity to FC-tagged human PDL1 by SPR assay
T1 sequence (Q9NZQ7 whole entry): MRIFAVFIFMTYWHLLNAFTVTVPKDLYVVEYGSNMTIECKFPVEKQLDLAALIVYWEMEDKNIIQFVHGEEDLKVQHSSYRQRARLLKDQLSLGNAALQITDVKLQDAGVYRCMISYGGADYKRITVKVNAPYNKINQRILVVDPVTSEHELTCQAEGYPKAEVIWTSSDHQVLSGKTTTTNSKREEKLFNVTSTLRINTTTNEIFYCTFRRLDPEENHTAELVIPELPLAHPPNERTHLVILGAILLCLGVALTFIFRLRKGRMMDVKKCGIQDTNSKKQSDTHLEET
Outline: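 Surface plasmon resonance against hPD-L1, reported as equilibrium dissociation constant (K_D).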

[2] = target: Programmed cell death protein 1/Programmed cell death 1 ligand 1 (Homo sapiens, UniProt Q9NZQ7); assay: Inhibition of human PDL1 expressed in CHO-K1 cells co-expressing aAPC assessed as reduction in PDL1 interaction with human PD1 expressed in Jurkat T cells incubated for 18 hrs by Bio-Glo reagent based luminescence assay; type: cell-based
Sequence of Programmed cell death protein 1/Programmed cell death 1 ligand 1 (Q15116 whole entry): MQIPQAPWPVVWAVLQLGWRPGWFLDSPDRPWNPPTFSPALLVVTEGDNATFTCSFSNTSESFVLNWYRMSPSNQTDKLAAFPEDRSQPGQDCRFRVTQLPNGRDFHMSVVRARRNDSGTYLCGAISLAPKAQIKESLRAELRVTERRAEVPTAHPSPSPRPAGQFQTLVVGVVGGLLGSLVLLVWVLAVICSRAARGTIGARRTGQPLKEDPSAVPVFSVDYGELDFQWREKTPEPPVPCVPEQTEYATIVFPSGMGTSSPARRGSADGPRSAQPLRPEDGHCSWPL
Sequence of Programmed cell death protein 1/Programmed cell death 1 ligand 1 (Q9NZQ7 whole entry): as the sequence (Q9NZQ7 whole entry) above
Outline: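 In the PD-1/PD-L1 blockade bioassay, activity is expressed as EC50, with anti-PD-1 antibody as positive control.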

[3] = target: T1, Programmed cell death 1 ligand 1; assay: Induction of Flag-tagged human PDL1 dimerization assessed as shortening of retention time of PD-L1 at 12 uM incubated for 10 mins by size-exclusion chromatography
Homo sapiens = organism: Homo sapiens; assay: Induction of IFN-gamma secretion in human CD4+ T cells in presence of dendritic cells incubated for 7 days by AlphaLISA based mixed lymphocyte reaction assay; type: functional, cell-based
Outline: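 CD4+ T cells were cultured 7 days, either alone or with monocyte-derived dendritic cells, with or without test agent; anti-PD-1 antibody was run as comparator. IFN-γ in culture supernatants was measured as the activation read-out. Mean ± SD is from experiments in triplicate.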

SMILES | pKd [1] | pEC50 [2] | Activity [3] | Activity (Homo sapiens)
Cc1ccccc1-c1cccc(COc2ccc(CN[C@H](CO)C(=O)O)c(OCc3cncc(C#N)c3)c2)c1C | 8.52 | – | – | –
Cc1c(COc2ccc(CN[C@H](CO)C(=O)O)cc2)cccc1-c1cccc(COc2ccc(CN[C@H](CO)C(=O)O)c(OCc3cncc(C#N)c3)c2)c1C | 9.54 | – | – | –
Cc1c(COc2ccc(CN[C@H](CO)C(=O)O)c(OCc3cncc(C#N)c3)c2)cccc1-c1ccccc1 | 8.96 | < 4.52 | – | –
Cc1c(COc2ccc(CN[C@H](CO)C(=O)O)c(OCc3cncc(C#N)c3)c2)cccc1-c1cccc(COc2ccc(CN[C@H](CO)C(=O)O)c(OCc3cncc(C#N)c3)c2)c1 | 9.70 | 5.08 | – | –
Cc1c(COc2ccc(CN[C@H](CO)C(=O)O)c(OCc3cncc(C#N)c3)c2)cccc1-c1cccc(COc2ccc(CN[C@H](CO)C(=O)O)c(OCc3cncc(C#N)c3)c2)c1C | 10.72 | 6.00 | Active | Dose-dependent effect
COc1cc(OCc2cccc(-c3cccc(COc4ccc(CN[C@H](CO)C(=O)O)c(OCc5cncc(C#N)c5)c4)c3C)c2C)ccc1CN[C@H](CO)C(=O)O | 9.68 | 5.02 | – | –
Cc1c(COc2cccc(OCc3cncc(C#N)c3)c2)cccc1-c1cccc(COc2ccc(CN[C@H](CO)C(=O)O)c(OCc3cncc(C#N)c3)c2)c1C | 8.43 | < 4.00 | – | –
